Measured values published in ChEMBL document CHEMBL2417545, “6-methoxy-7-benzofuranoxy and 6-methoxy-7-indolyloxy analogues of 2-[2-(2,6-Dimethoxyphenoxy)ethyl]aminomethyl-1,4-benzodioxane (WB4101):1 discovery of a potent and selective α1D-adrenoceptor antagonist” (J Med Chem, 2013).

Assays:
[1] = molecular target: T1, Alpha-1B adrenergic receptor (Homo sapiens, UniProt P35368); assay: Displacement of [3H]prazosin from human alpha-1B adrenoreceptor expressed in CHO cells after 30 mins; assay type: cell-based
T1 sequence (P35368 whole entry): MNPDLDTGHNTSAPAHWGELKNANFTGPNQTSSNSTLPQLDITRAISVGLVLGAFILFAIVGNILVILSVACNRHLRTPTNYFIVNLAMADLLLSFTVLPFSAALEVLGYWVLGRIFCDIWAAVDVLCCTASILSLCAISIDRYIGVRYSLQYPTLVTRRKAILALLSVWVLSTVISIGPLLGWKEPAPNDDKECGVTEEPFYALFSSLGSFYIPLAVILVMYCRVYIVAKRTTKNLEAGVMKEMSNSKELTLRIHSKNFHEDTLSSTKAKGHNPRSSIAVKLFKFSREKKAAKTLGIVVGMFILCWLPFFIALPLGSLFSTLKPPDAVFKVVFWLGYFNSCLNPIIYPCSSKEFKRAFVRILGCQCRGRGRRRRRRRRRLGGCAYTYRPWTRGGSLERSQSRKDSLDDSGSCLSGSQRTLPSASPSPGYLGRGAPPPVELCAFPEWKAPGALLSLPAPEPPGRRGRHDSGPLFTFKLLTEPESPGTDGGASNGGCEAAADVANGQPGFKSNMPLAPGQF
Procedure, shortened: (§1)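 Membranes from CHO cells expressing each α₁-AR subtype, incubated 30 min at 25 °C in 50 mM Tris HCl pH 7.7 with 10 μM pargyline and 0.1% ascorbic acid, plus 0.5 nM [³H]prazosin and varying test compound concentrations. Nonspecific binding was defined with 1 μM prazosin.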

[2] = molecular target: T2, Alpha-1A adrenergic receptor (Homo sapiens, UniProt P35348); assay: Displacement of [3H]prazosin from human alpha-1A adrenoreceptor expressed in CHO cells after 30 mins; assay type: cell-based; procedure, shortened: as §1
T2 sequence (P35348 whole entry): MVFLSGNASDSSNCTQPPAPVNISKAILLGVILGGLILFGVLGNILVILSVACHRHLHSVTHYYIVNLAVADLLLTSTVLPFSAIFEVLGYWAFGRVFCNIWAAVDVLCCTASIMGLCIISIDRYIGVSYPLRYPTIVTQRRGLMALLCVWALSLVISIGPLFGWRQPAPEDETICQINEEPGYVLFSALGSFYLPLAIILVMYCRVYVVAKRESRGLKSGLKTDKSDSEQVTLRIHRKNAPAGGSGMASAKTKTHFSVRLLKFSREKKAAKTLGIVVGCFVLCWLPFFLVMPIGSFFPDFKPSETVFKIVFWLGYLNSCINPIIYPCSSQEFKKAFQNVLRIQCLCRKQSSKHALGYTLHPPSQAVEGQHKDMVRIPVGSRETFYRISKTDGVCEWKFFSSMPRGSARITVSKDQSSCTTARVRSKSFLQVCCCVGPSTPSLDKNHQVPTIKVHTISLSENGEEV

Rattus norvegicus [3] = species on record: Rattus norvegicus; assay: Selectivity ratio of Ki for alpha-1D adrenoreceptor in Sprague-Dawley rat thoracic aorta to Ki for alpha-1B adrenoreceptor in Sprague-Dawley rat spleen; assay type: tissue-based
Rattus norvegicus [4] = species on record: Rattus norvegicus; assay: Selectivity ratio of Ki for alpha-1D adrenoreceptor in Sprague-Dawley rat thoracic aorta to Ki for alpha-1A adrenoreceptor in Sprague-Dawley rat prostatic vas deferens; assay type: tissue-based
Rattus norvegicus [5] = species on record: Rattus norvegicus; assay: Selectivity ratio of Ki for alpha-1D adrenoreceptor in Sprague-Dawley rat thoracic aorta to Ki for alpha-1A adrenoreceptor in Sprague-Dawley rat prostate; assay type: tissue-based

| Ki [1] [nM] | Ki [2] [nM] | Compound | Ratio Ki (Rattus norvegicus [3]) | Ratio Ki (Rattus norvegicus [4]) | Ratio Ki (Rattus norvegicus [5]) |
| --- | --- | --- | --- | --- | --- |
| 35.5 | 3.8 | COc1ccc2c(c1OCCNC[C@H]1COc3ccccc3O1)NCC2.Cl.Cl |  |  |  |
| 28.8 | 0.49 | COc1ccc2ccoc2c1OCCNC[C@H]1COc2ccccc2O1.Cl | 2 | 6 |  |
| 21.9 | 2 | COc1ccc2c(c1OCCNC[C@H]1COc3ccccc3O1)OCC2.Cl | 12 | 129 | 50 |
| 490 | 178 | COc1ccc2cc[nH]c2c1OCCNC[C@H]1COc2ccccc2O1 |  |  |  |
